Source: ChEMBL document CHEMBL1121485, “Antiestrogens. Synthesis and evaluation of mammary tumor inhibiting activity of 1,1,2,2-tetraalkyl-1,2 -diphenylethanes” (1980)

Tests used:
[1] = biological target: T1, Estrogen receptor (Bos taurus) (UniProt Q9XSB5+P49884); assay: Association constant for Estrogen receptor; format: protein assay
[2] = biological target: T1, Estrogen receptor (Bos taurus); assay: Relative binding affinity for Estrogen receptor compared to 17-beta-estradiol; format: protein assay
[3] = biological target: T2, Estrogen receptor (Mus musculus) (UniProt O08537+P19785); assay: Uterotrophic effect in mice as uterus dry weight(mg) compared to body weight(g) at 0 ug/day dose; format: functional, tissue-based
Outline: (§1)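 Mice aged 20 days at start, dosed sc once daily for 3 days (0.1 mL injections, arachis oil vehicle); vehicle-only control group. Killed 24 h after last dose; body weight recorded; uteri fixed in Bouin's solution 12 h, trimmed of connective tissue, washed with saturated alcoholic LiCl, dried 100 °C for 24 h, then weighed.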

[4] = biological target: T2, Estrogen receptor (Mus musculus); assay: Anti-uterotrophic effect in mice as uterus dry weight(mg) compared to body weight(g) at 500 ug/day dose; format: functional, tissue-based; outline: as §1
[5] = biological target: T2, Estrogen receptor (Mus musculus); assay: Uterotrophic effect in mice as uterus dry weight(mg) compared to body weight(g) at 100 ug/day dose; format: functional, tissue-based; outline: as §1
[6] = biological target: T2, Estrogen receptor (Mus musculus); assay: Uterotrophic effect in mice as uterus dry weight(mg) compared to body weight(g) at 25 ug/day dose; format: functional, tissue-based; outline: as §1
[7] = biological target: T2, Estrogen receptor (Mus musculus); assay: Uterotrophic effect in mice as uterus dry weight(mg) compared to body weight(g) at 5 ug/day dose; format: functional, tissue-based; outline: as §1
[8] = biological target: T2, Estrogen receptor (Mus musculus); assay: Anti-uterotrophic effect in mice as uterus dry weight(mg) compared to body weight(g) at 0 ug/day dose; format: functional, tissue-based; outline: as §1
[9] = biological target: T2, Estrogen receptor (Mus musculus); assay: Anti-uterotrophic effect in mice as uterus dry weight(mg) compared to body weight(g) at 10 ug/day dose; format: functional, tissue-based; outline: as §1
[10] = biological target: T2, Estrogen receptor (Mus musculus); assay: Anti-uterotrophic effect in mice as uterus dry weight(mg) compared to body weight(g) at 100 ug/day dose; format: functional, tissue-based; outline: as §1
[11] = biological target: T2, Estrogen receptor (Mus musculus); assay: Uterotrophic effect in mice as uterus dry weight(mg) compared to body weight(g) at 500 ug/day dose; format: functional, tissue-based; outline: as §1
[12] = biological target: T1, Estrogen receptor (Bos taurus); assay: Ratio of association constants for estradiol and compound in estrogen receptor binding assay; format: protein assay
[13] = organism: Mus musculus; assay: Inhibition of estrone-stimulated uterine growth in mice at 10 ug
[14] = biological target: T2, Estrogen receptor (Mus musculus); assay: Uterotrophic effect in mice as uterus dry weight(mg) compared to body weight(g) at 20 ug/day dose; format: functional, tissue-based; outline: as §1
[15] = biological target: T2, Estrogen receptor (Mus musculus); assay: Uterotrophic effect in mice as uterus dry weight(mg) compared to body weight(g) at 4 ug/day dose; format: functional, tissue-based; outline: as §1
[16] = biological target: T2, Estrogen receptor (Mus musculus); assay: Anti-uterotrophic effect in mice as uterus dry weight(mg) compared to body weight(g) at 2 ug/day dose; format: functional, tissue-based; outline: as §1
[17] = biological target: T2, Estrogen receptor (Mus musculus); assay: Anti-uterotrophic effect in mice as uterus dry weight(mg) compared to body weight(g) at 25 ug/day dose; format: functional, tissue-based; outline: as §1
[18] = biological target: T2, Estrogen receptor (Mus musculus); assay: Anti-uterotrophic effect in mice as uterus dry weight(mg) compared to body weight(g) at 250 ug/day dose; format: functional, tissue-based; outline: as §1
[19] = organism: Mus musculus; assay: Inhibition of estrone-stimulated uterine growth in mice at 2 ug
[20] = biological target: T2, Estrogen receptor (Mus musculus); assay: Uterotrophic effect in mice as uterus dry weight(mg) compared to body weight(g) at 1000 ug/day dose; format: functional, tissue-based; outline: as §1
[21] = biological target: T2, Estrogen receptor (Mus musculus); assay: Uterotrophic effect in mice as uterus dry weight(mg) compared to body weight(g) at 24 ug/day dose; format: functional, tissue-based; outline: as §1
[22] = biological target: T2, Estrogen receptor (Mus musculus); assay: Uterotrophic effect in mice as uterus dry weight(mg) compared to body weight(g) at 250 ug/day dose; format: functional, tissue-based; outline: as §1
[23] = biological target: T2, Estrogen receptor (Mus musculus); assay: Anti-uterotrophic effect in mice as uterus dry weight(mg) compared to body weight(g) at 1000 ug/day dose; format: functional, tissue-based; outline: as §1
[24] = biological target: T2, Estrogen receptor (Mus musculus); assay: Uterotrophic effect in mice as uterus dry weight(mg) compared to body weight(g) at 80 ug/day dose; format: functional, tissue-based; outline: as §1
[25] = biological target: T2, Estrogen receptor (Mus musculus); assay: Uterotrophic effect in mice as uterus dry weight(mg) compared to body weight(g) at 8 ug/day dose; format: functional, tissue-based; outline: as §1
[26] = biological target: T2, Estrogen receptor (Mus musculus); assay: Anti-uterotrophic effect in mice as uterus dry weight(mg) compared to body weight(g) at 5 ug/day dose; format: functional, tissue-based; outline: as §1
[27] = organism: Mus musculus; assay: Inhibition of estrone-stimulated uterine growth in mice at 5 ug
[28] = organism: Mus musculus; assay: Inhibition of estrone-stimulated uterine growth in mice at 25 ug
[29] = organism: Mus musculus; assay: Inhibition of estrone-stimulated uterine growth in mice at 100 ug
[30] = organism: Mus musculus; assay: Inhibition of estrone-stimulated uterine growth in mice at 250 ug
[31] = organism: Mus musculus; assay: Inhibition of estrone-stimulated uterine growth in mice at 1000 ug
[32] = biological target: T2, Estrogen receptor (Mus musculus); assay: Uterotrophic effect in mice as uterus dry weight(mg) compared to body weight(g) at 10 ug/day dose; format: functional, tissue-based; outline: as §1
[33] = biological target: T2, Estrogen receptor (Mus musculus); assay: Uterotrophic effect in mice as uterus dry weight(mg) compared to body weight(g) at 2 ug/day dose; format: functional, tissue-based; outline: as §1
[34] = biological target: T2, Estrogen receptor (Mus musculus); assay: Uterotrophic effect in mice as uterus dry weight(mg) compared to body weight(g) at 50 ug/day dose; format: functional, tissue-based; outline: as §1
[35] = biological target: T2, Estrogen receptor (Mus musculus); assay: Uterotrophic effect in mice as uterus dry weight(mg) compared to body weight(g) at 2.5 ug/day dose; format: functional, tissue-based; outline: as §1
[36] = biological target: T2, Estrogen receptor (Mus musculus); assay: Anti-uterotrophic effect in mice as uterus dry weight(mg) compared to body weight(g) at 2.5 ug/day dose; format: functional, tissue-based; outline: as §1
[37] = organism: Mus musculus; assay: Inhibition of estrone-stimulated uterine growth in mice at 2.5 ug
[38] = biological target: T2, Estrogen receptor (Mus musculus); assay: Anti-uterotrophic effect in mice as uterus dry weight(mg) compared to body weight(g) at 50 ug/day dose; format: functional, tissue-based; outline: as §1
[39] = organism: Mus musculus; assay: Inhibition of estrone-stimulated uterine growth in mice at 50 ug
[40] = biological target: T2, Estrogen receptor (Mus musculus); assay: Uterotrophic effect in mice as uterus dry weight(mg) compared to body weight(g) at 240 ug/day dose; format: functional, tissue-based; outline: as §1
[41] = organism: Mus musculus; assay: Inhibition of estrone-stimulated uterine growth in mice at 5 ug; remark: listed apart in the source
[42] = organism: Mus musculus; assay: Inhibition of estrone-stimulated uterine growth in mice at 500 ug

T2 sequence (O08537 whole entry, looked up): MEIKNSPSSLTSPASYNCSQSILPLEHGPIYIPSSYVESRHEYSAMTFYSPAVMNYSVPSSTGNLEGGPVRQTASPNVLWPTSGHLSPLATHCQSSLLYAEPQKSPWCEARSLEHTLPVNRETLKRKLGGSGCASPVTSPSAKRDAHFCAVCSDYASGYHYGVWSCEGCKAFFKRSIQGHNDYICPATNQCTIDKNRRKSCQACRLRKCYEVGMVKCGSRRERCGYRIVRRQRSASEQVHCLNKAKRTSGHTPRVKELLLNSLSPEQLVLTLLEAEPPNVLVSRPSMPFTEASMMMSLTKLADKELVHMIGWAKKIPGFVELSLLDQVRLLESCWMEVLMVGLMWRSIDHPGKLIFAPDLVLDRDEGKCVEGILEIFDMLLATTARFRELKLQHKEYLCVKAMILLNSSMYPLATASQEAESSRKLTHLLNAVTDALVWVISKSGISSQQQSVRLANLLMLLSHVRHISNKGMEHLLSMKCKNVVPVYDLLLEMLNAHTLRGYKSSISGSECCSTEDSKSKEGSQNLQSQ
T2 sequence (P19785 whole entry, looked up): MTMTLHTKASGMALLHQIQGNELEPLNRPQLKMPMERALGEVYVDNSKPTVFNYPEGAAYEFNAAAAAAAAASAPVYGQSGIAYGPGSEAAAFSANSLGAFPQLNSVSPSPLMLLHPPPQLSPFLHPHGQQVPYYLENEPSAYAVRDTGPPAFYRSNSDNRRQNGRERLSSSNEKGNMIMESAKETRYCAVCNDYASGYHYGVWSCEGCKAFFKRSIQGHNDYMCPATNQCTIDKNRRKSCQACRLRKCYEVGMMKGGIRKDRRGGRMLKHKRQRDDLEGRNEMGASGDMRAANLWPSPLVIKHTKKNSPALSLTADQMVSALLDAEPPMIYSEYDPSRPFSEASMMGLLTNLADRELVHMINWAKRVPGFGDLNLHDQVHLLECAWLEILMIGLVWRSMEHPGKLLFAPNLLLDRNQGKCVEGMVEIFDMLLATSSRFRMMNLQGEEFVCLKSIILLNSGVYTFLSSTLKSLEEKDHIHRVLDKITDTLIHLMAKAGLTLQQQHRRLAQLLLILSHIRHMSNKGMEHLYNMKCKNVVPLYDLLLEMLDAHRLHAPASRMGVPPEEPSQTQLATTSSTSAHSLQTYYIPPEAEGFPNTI

Compound	Ka [1] [M⁻¹]	RA [2]	Effect [3]	Effect [5]	Effect [8]	Effect [9]	Effect [10]	Effect [11]	RAC [12]	Inhibition [13] [%]	Effect [17]	Effect [18]	Effect [22]	Effect [26]	Inhibition [28] [%]	Inhibition [29] [%]	also measured
CC(C)(c1cc(O)cc(O)c1)C(C)(C)c1cc(O)cc(O)c1	290000	4.3e-05	9.6	8.5	11.3	30.6	40.4	14.3	4e-05	11.7							Effect [4]: 38.9; Effect [6]: 9.4; Effect [7]: 9
CCC(CC)(c1cccc(O)c1)C(CC)(CC)c1cccc(O)c1	2.8e+07	0.0042	15.4	52.7	15.6	32.8		52.4	0.0039	23	38	42.9					Effect [14]: 35.8; Effect [15]: 23.1; Effect [16]: 27.4; Inhibition [19]: 47%
CC(C)(c1cccc(O)c1)C(C)(C)c1cccc(O)c1	6.7e+07	0.01	9.2		11.2		20.4		0.0093		28.7	19.4	14.6	33.9	43.2	70.3	Effect [20]: 13.4; Effect [21]: 15.7; Effect [23]: 23.4; Effect [24]: 15.4; Effect [25]: 9.8; Inhibition [27]: 26.5%; Inhibition [30]: 73.6%; Inhibition [31]: 60.5%
CCC(C)(c1ccc(O)cc1)C(C)(CC)c1ccc(O)cc1 (stereo not given)	1.8e+07	0.0027	15.4		14	34.6	38.2		0.0025	10.4	34		50.1		13.1		Effect [32]: 34.7; Effect [4]: 42.2; Effect [33]: 24.6; Effect [34]: 39.1
CC(=O)Oc1ccc(C(C)(C)C(C)(C)c2ccc(OC(C)=O)c(OC(C)=O)c2)cc1OC(C)=O	1.5e+06	0.00023	11.4		12.6	37.8	41.6		0.00021	13.3	37.8		14.2		13.5	0.3	Effect [32]: 13.8; Effect [35]: 13.8; Effect [34]: 13.6; Effect [36]: 36.4; Inhibition [37]: 18.3%
CC(C)(c1ccc(O)c(O)c1)C(C)(C)c1ccc(O)c(O)c1	4e+07	0.006	9.6	10	15.7		28.4	12.5	0.0056		35			38.6	21.5	45.5	Effect [6]: 8.9; Effect [7]: 9.7; Effect [38]: 32.8; Inhibition [27]: 6.8%; Inhibition [39]: 30.4%
CCC(CC)(c1ccc(O)cc1)C(CC)(CC)c1ccc(O)cc1	4.8e+07	0.005	9.2		14	34.6			0.0046	10.3	36.4	43.2			2.2		Effect [21]: 23.6; Effect [40]: 43.7; Effect [16]: 31.3; Effect [24]: 31.9; Effect [25]: 15.3; Inhibition [19]: 24.6%
CC(=O)Oc1cc(OC(C)=O)cc(C(C)(C)C(C)(C)c2cc(OC(C)=O)cc(OC(C)=O)c2)c1	480000	7.1e-05	11.4		12.6	37.5	41.3		6.6e-05	14.4	39		11.3		9.1	1.6	Effect [32]: 12.1; Effect [35]: 11.1; Effect [34]: 14.1; Effect [36]: 39.1; Inhibition [37]: 8.9%
CC(C)(c1ccc(O)cc1)C(C)(C)c1ccc(O)cc1	7.3e+07	0.011	9.2		11.2		19.4		0.01		28	19.3	13.3	37.3	45.4	73.5	Effect [20]: 14.3; Effect [21]: 15.7; Effect [23]: 24.4; Effect [24]: 15.8; Effect [25]: 10.6; Inhibition [41]: 15.4%; Inhibition [30]: 73.5%; Inhibition [31]: 57.3%
CCC(c1cccc(O)c1)C(CC)c1cccc(O)c1 (stereo not given)	3.5e+08	0.052							0.048								
CC(C)(c1ccc(F)c(O)c1)C(C)(C)c1ccc(F)c(O)c1	2.1e+07	0.0031	15.4	16.7	15.7		27.3	21.4	0.0029		35.2			36.1	20.9	53.1	Effect [4]: 25.2; Effect [14]: 16.7; Effect [15]: 17.8; Inhibition [27]: 17.2%; Inhibition [42]: 61.5%
